In brackets after ≈: the same amount, converted by molar mass. Activity calls are given as the source filed them. No cut-off for these calls is given here.
Assays:
Actinomyces viscosus [1] = assay: Evaluated for the in vitro minimum bactericidal concentration (MBC) against periopathogenic Actinomycetes viscosus bacteria; NE means not effective; format: functional, organism-based
Summary of the method: (§1)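 Tested against A. viscosus M100-2000, maintained in Trypticase Soy Broth with excess CaCO3, by tube dilution. EtOH or Me2SO stocks (1 mg/100 μL) were diluted at least 100-fold into 3-fold dilution series in Bacto Anaerobe broth. Tubes were seeded with 50 μL of 10⁸ cfu/mL log-phase culture and held at 37 °C in an anaerobic chamber (5% CO2, 10% H2, 85% Ar). Values are in μg/mL, consistent in triplicate.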

[2] = tested on: Aggregatibacter actinomycetemcomitans; assay: Evaluated for the in vitro minimum bactericidal concentration (MBC) against periopathogenic Actinobacillus actinomycetemcommitans bacteria; format: functional
Summary of the method: (§2)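 Tube dilution test against A. actinomycetemcomitans Y4, kept in Trypticase Soy Broth with excess CaCO3. Compound stocks of 1 mg/100 μL EtOH or Me2SO were diluted at least 100-fold into 3-fold series in Bacto Anaerobe broth. Each tube got 50 μL of log-phase inoculum at 10⁸ cfu/mL and was incubated at 37 °C under anaerobic 5% CO2/10% H2/85% Ar. Values are μg/mL, consistent across triplicates.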

Actinomyces viscosus [3] = assay: Evaluated for the in vitro minimum bactericidal concentration (MBC) against periopathogenic Actinomycetes viscosus bacteria; format: functional; summary of the method: as §1
Porphyromonas gingivalis [4] = assay: Evaluated for the in vitro minimum bactericidal concentration (MBC) against periopathogenic Bacteroides gingivalis bacteria; format: functional
Summary of the method: (§3)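 B. gingivalis 381, maintained in Trypticase Soy Broth plus excess CaCO3, was assayed by tube dilution. Stocks of 1 mg/100 μL in EtOH or Me2SO were diluted 100-fold or more to give 3-fold dilutions in Bacto Anaerobe broth. Inoculum was 50 μL of log-phase culture at 10⁸ cfu/mL, with incubation at 37 °C anaerobically (5% CO2/10% H2/85% Ar). Concentrations are μg/mL, consistent for triplicate assays.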

Porphyromonas gingivalis [5] = assay: Evaluated for the in vitro minimum bactericidal concentration (MBC) against periopathogenic Bacteroides gingivalis bacteria; NE means not effective; format: functional, organism-based; summary of the method: as §3
[6] = tested on: Aggregatibacter actinomycetemcomitans; assay: Evaluated for the in vitro minimum bactericidal concentration (MBC) against periopathogenic Actinobacillus actinomycetemcommitans bacteria; NE means not effective; format: functional, organism-based; summary of the method: as §2
Actinomyces viscosus [7] = assay: Evaluated for the in vitro minimum bactericidal concentration (MBC) against periopathogenic Actinomycetes viscosus bacteria.; format: functional; summary of the method: as §1
Actinomyces viscosus [8] = assay: Evaluated for the in vitro minimum bactericidal concentration (MBC) against periopathogenic Actinomycetes viscosus bacteria;NE means not effective; format: functional, organism-based; summary of the method: as §1

Structure (SMILES): CCCCCCCC(=O)c1ccc(O)c(-c2nc3cc(Cl)ccc3[nH]2)c1
- MBC (Actinomyces viscosus [1]): inactive

Structure (SMILES): Oc1c(Br)cc(Br)cc1-c1nc2cc(Cl)ccc2[nH]1
- MBC [2]: 5 µg/mL (≈ 12.4 µM)
- MBC (Actinomyces viscosus [3]): 0.5 µg/mL (≈ 1.24 µM)
- MBC (Porphyromonas gingivalis [4]): 0.05 µg/mL (≈ 0.124 µM)

Structure (SMILES): CCCCCCCCC(=O)c1ccc(O)c(-c2nc3cc(Cl)ccc3[nH]2)c1
- MBC (Porphyromonas gingivalis [5]): inactive
- MBC [6]: inactive
- MBC (Actinomyces viscosus [1]): inactive

Structure (SMILES): CCCCCCC(=O)c1ccc(O)c(-c2nc3cc(C)ccc3[nH]2)c1
- MBC (Porphyromonas gingivalis [5]): inactive
- MBC [6]: inactive
- MBC (Actinomyces viscosus [1]): inactive

Structure (SMILES): CCCCCCC(=O)c1ccc(O)c(-c2nc3cc(C(F)(F)F)ccc3[nH]2)c1
- MBC [6]: inactive
- MBC (Actinomyces viscosus [3]): 0.5 µg/mL (≈ 1.28 µM)
- MBC (Porphyromonas gingivalis [4]): 0.05 µg/mL (≈ 0.128 µM)

Structure (SMILES): CCCCCCCCCC(=O)c1ccc(O)c(-c2nc3cc(C(F)(F)F)ccc3[nH]2)c1
- MBC (Porphyromonas gingivalis [5]): inactive
- MBC [6]: inactive
- MBC (Actinomyces viscosus [1]): inactive

Structure (SMILES): CCCCCC(=O)c1ccc(O)c(-c2nc3cc(C(F)(F)F)ccc3[nH]2)c1
- MBC [6]: inactive
- MBC (Actinomyces viscosus [3]): 0.5 µg/mL (≈ 1.33 µM)
- MBC (Porphyromonas gingivalis [4]): 0.1 µg/mL (≈ 0.266 µM)

Structure (SMILES): CCCCCCCCC(=O)c1ccc(O)c(-c2nc3cc(C(F)(F)F)ccc3[nH]2)c1
- MBC (Actinomyces viscosus [3]): 0.5 µg/mL (≈ 1.19 µM)
- MBC (Porphyromonas gingivalis [4]): 0.1 µg/mL (≈ 0.239 µM)

Structure (SMILES): CCCCCCCC(=O)c1ccc(O)c(-c2nc3cc(C(F)(F)F)ccc3[nH]2)c1
- MBC [6]: inactive
- MBC (Actinomyces viscosus [3]): 0.5 µg/mL (≈ 1.24 µM)
- MBC (Porphyromonas gingivalis [4]): 0.5 µg/mL (≈ 1.24 µM)

Structure (SMILES): O=C(Nc1ccc(Br)cc1)c1cc(Br)cc(Br)c1O [TRIBROMSALAN]
- MBC [2]: 0.5 µg/mL (≈ 1.11 µM)
- MBC (Actinomyces viscosus [3]): 1 µg/mL (≈ 2.22 µM)
- MBC (Porphyromonas gingivalis [4]): 0.05 µg/mL (≈ 0.111 µM)

Structure (SMILES): CCCCCCC(=O)c1ccc(O)c(-c2nc3cc(Cl)ccc3[nH]2)c1
- MBC (Porphyromonas gingivalis [5]): inactive
- MBC [6]: inactive
- MBC (Actinomyces viscosus [1]): inactive

Structure (SMILES): CCCC(=O)c1ccc(O)c(-c2nc3cc(C(F)(F)F)ccc3[nH]2)c1
- MBC [2]: 5 µg/mL (≈ 14.4 µM)
- MBC (Actinomyces viscosus [3]): 0.5 µg/mL (≈ 1.44 µM)
- MBC (Porphyromonas gingivalis [4]): 0.05 µg/mL (≈ 0.144 µM)

Structure (SMILES): N=C(NCCCCCCNC(=N)NC(=N)Nc1ccc(Cl)cc1)NC(=N)Nc1ccc(Cl)cc1 [CHLORHEXIDINE]
- MBC [2]: 0.5 µg/mL (≈ 0.989 µM)
- MBC (Actinomyces viscosus [3]): 0.5 µg/mL (≈ 0.989 µM)
- MBC (Porphyromonas gingivalis [4]): 0.05 µg/mL (≈ 0.0989 µM)

Structure (SMILES): CN(C)[C@@H]1C(O)=C(C(N)=O)C(=O)[C@@]2(O)C(O)=C3C(=O)c4c(O)cccc4[C@@](C)(O)[C@H]3C[C@@H]12 [TETRACYCLINE]
- MBC [2]: 0.5 µg/mL (≈ 1.13 µM)
- MBC (Actinomyces viscosus [3]): 0.5 µg/mL (≈ 1.13 µM)
- MBC (Porphyromonas gingivalis [4]): 0.05 µg/mL (≈ 0.113 µM)

Structure (SMILES): CCCCC(=O)c1ccc(O)c(-c2nc3cc(C(F)(F)F)ccc3[nH]2)c1
- MBC [6]: inactive
- MBC (Porphyromonas gingivalis [4]): 0.5 µg/mL (≈ 1.38 µM)
- MBC (Actinomyces viscosus [7]): 0.5 µg/mL (≈ 1.38 µM)

Structure (SMILES): CCCCCCCCC(=O)c1ccc(O)c(-c2nc3cc([N+](=O)[O-])ccc3[nH]2)c1
- MBC (Porphyromonas gingivalis [5]): inactive
- MBC [6]: inactive
- MBC (Actinomyces viscosus [1]): inactive

Structure (SMILES): Cc1ccc2[nH]c(-c3ccccc3O)nc2c1
- MBC [2]: 1 µg/mL (≈ 4.46 µM)
- MBC (Porphyromonas gingivalis [4]): 1 µg/mL (≈ 4.46 µM)
- MBC (Actinomyces viscosus [1]): inactive

Structure (SMILES): Oc1c(Br)cc(Br)cc1-c1nc2cc(C(F)(F)F)ccc2[nH]1
- MBC [2]: 1 µg/mL (≈ 2.29 µM)
- MBC (Actinomyces viscosus [3]): 0.1 µg/mL (≈ 0.229 µM)
- MBC (Porphyromonas gingivalis [4]): 0.05 µg/mL (≈ 0.115 µM)

Structure (SMILES): Oc1ccccc1-c1nc2cc(C(F)(F)F)ccc2[nH]1
- MBC [6]: inactive
- MBC (Porphyromonas gingivalis [4]): 50 µg/mL (≈ 180 µM)
- MBC (Actinomyces viscosus [8]): inactive

Structure (SMILES): CCCCCCCCC(=O)c1ccc(O)c(-c2nc3cc(C)ccc3[nH]2)c1
- MBC [6]: inactive
- MBC (Actinomyces viscosus [3]): 10 µg/mL (≈ 27.4 µM)

From ChEMBL document CHEMBL1123582, “Substituted 2-(2-hydroxyphenyl)benzimidazoles as potential agents for the control of periodontal diseases” (1987)
